Data on 26 molecules can be found in ChEMBL document CHEMBL1121765, “3-Phenylpiperidines. Central dopamine-autoreceptor stimulating activity” (1981).

Experiment [1] addresses T1, Dopamine receptor (Rattus norvegicus) (UniProt P25115+P19020+P30729+P18901+P61169). The experiment in a line: Dopamine receptor activation in striatum of reserpinized rat; Inactive at >45 uM/Kg. The format is tissue-based.
The target in experiment [2] is T1, Dopamine receptor (Rattus norvegicus). The experiment in a line: Dopamine receptor activation in limbic system of reserpinized rat; Inactive at >45 uM/Kg. The experiment is classed as tissue-based.
The target is the same in experiment [3]. The experiment in a line: Evaluation for Dopamine receptor activation in limbic system of reserpinized rat. The experiment is classed as tissue-based.
Experiment [4] has the same target. Briefly: Evaluation of Dopamine receptor activation in striatum of reserpinized rat. The experiment is classed as functional, tissue-based.
Experiment [5] concerns Rattus norvegicus. The experiment in a line: Motor activity in reserpinized rats when 100 umol/kg was administered subcutaneously. The format is functional. The method, boiled down:
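Rats pretreated ip with reserpine (10 mg/kg) 6 h before testing; compound given sc in neck region, rats placed singly in photocell motility meters immediately after and motor activity recorded for 60 min, testing between 1 and 6 p.m.; saline controls; gross behaviour observed.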

Experiment [6] concerns Rattus norvegicus. Briefly: Motor activity in reserpinized rats when 2 umol/kg was administered subcutaneously.

Calls of active or inactive are those of the source. The rule behind the calls is not given here.

For orientation: ED50 means the dose at which the effect has come halfway, by size or by number of responders. For the molecule `Oc1cccc(-c2cccnc2)c1`, the ED50 result in experiment [1] and in experiment [2] was “inactive” throughout.
As to `CCCN1CCCCC(c2cccc(O)c2)C1` (centres undefined), the ED50 entry in experiment [1] and in experiment [2] was “inactive” throughout.
In the case of `CCCN1CCCC(c2cccc(C)c2)C1` (centres undefined), the ED50 result in experiment [1] and in experiment [2] was “inactive” in each case.
For `CCCN1CCCC(c2cccc(OC)c2)C1` (centres undefined), the ED50 entry in experiment [1] and in experiment [2] was “inactive” each time.
`CC(C)N1CCC(c2cccc(O)c2)C1` (centres undefined): the ED50 result in experiment [1] and in experiment [2] was “inactive” throughout.
Turning to `Oc1cccc(C2CN3CCC2CC3)c1` (centres undefined), the ED50 result in experiment [1] and in experiment [2] was “inactive” throughout.
Take `CCCNCCc1cccc(O)c1`: the ED50 in experiment [3] was found to be 0.9 µmol/kg; in experiment [4], 0.8 µmol/kg.
Molecule `CC(C)(C)CN1CCCC(c2cccc(O)c2)C1` (centres undefined) displayed an ED50 in experiment [4] of more than 2.8 µmol/kg.
For the molecule `Oc1cccc(C2=CN3CCC2CC3)c1`, the ED50 result in experiment [1] and in experiment [2] was “inactive” each time.
Consider `CCCN1CCC(c2cccc(O)c2)C1` (centres undefined), for which the median effective dose (ED50) in experiment [3] and in experiment [4] was 45 µmol/kg in each case.
Turning to `CCCCCN1CCCC(c2cccc(O)c2)C1` (centres undefined), it took a dose of 0.9 µmol/kg to reach the 50% effect level in experiment [4] (ED50).
As for `CN1CCCC(c2cccc(O)c2)C1` (centres undefined), the ED50 in experiment [4] is 2.5 µmol/kg.
As for `CCCN1CCCC(c2cccc(C(N)=O)c2)C1` (centres undefined), the ED50 entry in experiment [1] and in experiment [2] was “inactive” throughout.
The molecule `Br.CCCN1CCCC(c2ccc(O)c(O)c2)C1` (centres undefined) displayed a Motor activity in experiment [5] of 522.
As to `CCCN1CCCC(c2cccc(N)c2)C1` (centres undefined), the ED50 entry in experiment [1] and in experiment [2] was “inactive” in each case.
`CCCN1CCCC(c2cccc(CO)c2)C1` (centres undefined): the ED50 entry in experiment [1] and in experiment [2] was “inactive” in each case.
`CCCN1CCCC(c2ccccc2O)C1` (centres undefined): the ED50 result in experiment [1] and in experiment [2] was “inactive” throughout.
As for `CCCN1CCCC(c2cccc(C(=O)OC)c2)C1` (centres undefined), the ED50 result in experiment [1] and in experiment [2] was “inactive” throughout.
`CCCN1CCCC(c2ccc(O)cc2)C1` (centres undefined): the ED50 result in experiment [1] and in experiment [2] was “inactive” each time.
Consider `CCCN1CCCC(c2ccccc2)C1` (centres undefined), for which the ED50 entry in experiment [1] and in experiment [2] was “inactive” throughout.
`Oc1cccc(C2CCCN(C3CCCCC3)C2)c1` (centres undefined) had a 50% effective dose (ED50) in experiment [4] of 45 µmol/kg.
As to `CCCN1CCCC(c2cccc(C#N)c2)C1` (centres undefined), the ED50 entry in experiment [1] and in experiment [2] was “inactive” throughout.
Molecule `CN1CCc2cccc3c2[C@H]1Cc1ccc(O)c(O)c1-3` [APOMORPHINE] gave a Motor activity in experiment [6] of 624.
As for `Oc1cccc(C2CCCN(Cc3ccccc3)C2)c1` (centres undefined), the ED50 in experiment [4] is 24 µmol/kg.
Regarding `Br.CCCN1CCCC(c2cccc(O)c2)C1` (centres undefined), the Motor activity in experiment [5] was determined as 55.
`Oc1cccc(C2CCNC2)c1` (centres undefined): the ED50 entry in experiment [1] and in experiment [2] was “inactive” each time.
